Results: publication PMC6129982 (Nature, 2018)

T1: Orco (Apocrypta bakeri, UniProt B0FAQ4)
T1 sequence (B0FAQ4 2-474): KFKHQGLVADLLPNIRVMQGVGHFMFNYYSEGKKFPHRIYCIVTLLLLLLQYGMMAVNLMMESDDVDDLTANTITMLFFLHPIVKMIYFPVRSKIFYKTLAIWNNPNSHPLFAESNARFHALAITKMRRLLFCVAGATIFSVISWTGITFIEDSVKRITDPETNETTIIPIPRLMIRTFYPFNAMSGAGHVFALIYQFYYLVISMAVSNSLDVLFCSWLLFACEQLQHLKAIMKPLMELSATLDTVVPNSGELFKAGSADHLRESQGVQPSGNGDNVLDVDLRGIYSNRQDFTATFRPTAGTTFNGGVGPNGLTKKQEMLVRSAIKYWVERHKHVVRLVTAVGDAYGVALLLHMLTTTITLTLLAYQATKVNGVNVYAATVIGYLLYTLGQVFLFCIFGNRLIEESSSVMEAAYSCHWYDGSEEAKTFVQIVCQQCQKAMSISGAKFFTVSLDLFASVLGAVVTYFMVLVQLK

T2: Orco-Fab complex (Apocrypta bakeri, UniProt B0FAQ4)
T2 sequence (B0FAQ4 2-474): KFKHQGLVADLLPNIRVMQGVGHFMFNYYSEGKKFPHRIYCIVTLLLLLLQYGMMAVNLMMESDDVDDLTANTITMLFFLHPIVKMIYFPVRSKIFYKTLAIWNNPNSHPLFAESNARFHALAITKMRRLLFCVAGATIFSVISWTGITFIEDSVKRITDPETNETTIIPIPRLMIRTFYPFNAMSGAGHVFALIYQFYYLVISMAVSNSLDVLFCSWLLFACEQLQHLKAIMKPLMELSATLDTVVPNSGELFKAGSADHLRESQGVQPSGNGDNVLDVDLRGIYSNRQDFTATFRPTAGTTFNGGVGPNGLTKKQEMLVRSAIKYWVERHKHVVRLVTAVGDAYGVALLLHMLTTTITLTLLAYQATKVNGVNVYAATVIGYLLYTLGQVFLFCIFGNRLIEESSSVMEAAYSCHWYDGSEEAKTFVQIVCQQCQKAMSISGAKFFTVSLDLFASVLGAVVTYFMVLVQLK

T3: Orco L473A (Apocrypta bakeri, UniProt B0FAQ4, L473A)
T3 sequence (B0FAQ4 1-474 L473A): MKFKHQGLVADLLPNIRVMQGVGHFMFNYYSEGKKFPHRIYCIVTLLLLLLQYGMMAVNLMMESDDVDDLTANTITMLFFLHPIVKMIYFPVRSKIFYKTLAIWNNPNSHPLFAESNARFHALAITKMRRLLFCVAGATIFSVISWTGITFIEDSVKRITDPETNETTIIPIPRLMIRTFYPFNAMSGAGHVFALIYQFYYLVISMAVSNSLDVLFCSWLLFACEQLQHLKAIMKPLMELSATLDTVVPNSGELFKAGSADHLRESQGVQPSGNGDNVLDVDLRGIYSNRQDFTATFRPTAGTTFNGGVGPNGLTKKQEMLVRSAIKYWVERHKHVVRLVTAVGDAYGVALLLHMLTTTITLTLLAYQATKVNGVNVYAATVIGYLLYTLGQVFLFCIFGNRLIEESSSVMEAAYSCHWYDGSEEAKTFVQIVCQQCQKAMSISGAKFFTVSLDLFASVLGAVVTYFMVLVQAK

T4: Orco V469A (Apocrypta bakeri, UniProt B0FAQ4, V469A)
T4 sequence (B0FAQ4 1-474 V469A): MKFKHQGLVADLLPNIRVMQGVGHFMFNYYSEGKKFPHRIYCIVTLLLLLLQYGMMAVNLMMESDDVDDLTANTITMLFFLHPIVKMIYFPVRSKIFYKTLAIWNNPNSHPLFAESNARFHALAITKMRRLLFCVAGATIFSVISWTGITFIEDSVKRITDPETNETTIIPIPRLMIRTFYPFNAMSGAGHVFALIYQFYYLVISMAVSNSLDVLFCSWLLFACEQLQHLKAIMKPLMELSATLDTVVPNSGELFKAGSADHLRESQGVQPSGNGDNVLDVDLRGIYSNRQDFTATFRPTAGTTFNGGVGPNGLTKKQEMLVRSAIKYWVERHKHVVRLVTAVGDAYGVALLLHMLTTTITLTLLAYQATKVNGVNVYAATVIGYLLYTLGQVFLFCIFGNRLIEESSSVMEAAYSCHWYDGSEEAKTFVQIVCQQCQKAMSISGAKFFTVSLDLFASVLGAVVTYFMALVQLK

T5: Orco T465A (Apocrypta bakeri, UniProt B0FAQ4, T465A)
T5 sequence (B0FAQ4 1-474 T465A): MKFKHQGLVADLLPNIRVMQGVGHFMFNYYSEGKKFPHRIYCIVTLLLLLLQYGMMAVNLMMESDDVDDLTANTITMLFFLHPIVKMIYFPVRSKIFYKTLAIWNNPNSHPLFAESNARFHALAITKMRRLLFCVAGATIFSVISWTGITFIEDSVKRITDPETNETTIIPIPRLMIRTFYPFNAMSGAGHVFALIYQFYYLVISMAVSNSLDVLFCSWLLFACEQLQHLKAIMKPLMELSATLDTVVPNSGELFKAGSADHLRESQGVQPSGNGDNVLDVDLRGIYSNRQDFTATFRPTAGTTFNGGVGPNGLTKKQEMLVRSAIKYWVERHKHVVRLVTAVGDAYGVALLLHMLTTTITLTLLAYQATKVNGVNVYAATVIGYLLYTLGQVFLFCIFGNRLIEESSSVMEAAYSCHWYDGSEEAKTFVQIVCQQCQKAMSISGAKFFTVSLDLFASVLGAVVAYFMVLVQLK

T6: Orco S458A (Apocrypta bakeri, UniProt B0FAQ4, S458A)
T6 sequence (B0FAQ4 1-474 S458A): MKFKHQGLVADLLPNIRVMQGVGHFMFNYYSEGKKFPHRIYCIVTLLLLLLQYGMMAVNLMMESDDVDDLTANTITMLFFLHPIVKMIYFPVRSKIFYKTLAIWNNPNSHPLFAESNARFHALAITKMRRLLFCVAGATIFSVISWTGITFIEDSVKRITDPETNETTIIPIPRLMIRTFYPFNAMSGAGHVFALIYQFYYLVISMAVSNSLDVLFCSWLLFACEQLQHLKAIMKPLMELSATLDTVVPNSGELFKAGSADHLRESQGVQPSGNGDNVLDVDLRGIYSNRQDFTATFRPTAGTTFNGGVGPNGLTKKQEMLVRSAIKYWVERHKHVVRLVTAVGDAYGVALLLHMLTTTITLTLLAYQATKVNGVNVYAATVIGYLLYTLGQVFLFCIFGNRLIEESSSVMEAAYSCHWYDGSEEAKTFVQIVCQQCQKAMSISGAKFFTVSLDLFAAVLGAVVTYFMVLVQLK

B1: Apocrypta bakeri Orco, purified (residues Lys2-Lys474, Strep-GFP tag cleaved) (receptor, UniProt B0FAQ4 2-474, looked up)
chain: KFKHQGLVADLLPNIRVMQGVGHFMFNYYSEGKKFPHRIYCIVTLLLLLLQYGMMAVNLMMESDDVDDLTANTITMLFFLHPIVKMIYFPVRSKIFYKTLAIWNNPNSHPLFAESNARFHALAITKMRRLLFCVAGATIFSVISWTGITFIEDSVKRITDPETNETTIIPIPRLMIRTFYPFNAMSGAGHVFALIYQFYYLVISMAVSNSLDVLFCSWLLFACEQLQHLKAIMKPLMELSATLDTVVPNSGELFKAGSADHLRESQGVQPSGNGDNVLDVDLRGIYSNRQDFTATFRPTAGTTFNGGVGPNGLTKKQEMLVRSAIKYWVERHKHVVRLVTAVGDAYGVALLLHMLTTTITLTLLAYQATKVNGVNVYAATVIGYLLYTLGQVFLFCIFGNRLIEESSSVMEAAYSCHWYDGSEEAKTFVQIVCQQCQKAMSISGAKFFTVSLDLFASVLGAVVTYFMVLVQLK

Tests used:
Orco [1] = molecular target: T1, Orco; test: Isothermal titration calorimetry; assay type: binding
Outline: (§1)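 A. bakeri Orco was expressed from baculovirus in HEK293S GnTi− cells, StrepTactin-purified and tag-cleaved in HBS/0.05% digitonin. It was used alone or complexed with Fab (1.5-fold molar excess) at ~10 μM monomer. VUAA1 (0.5 mM in the same buffer, 0.5% DMSO matched) was injected at 25 °C: 0.4 μL, then 19 × 2 μL, 150 s apart. A single-site fit (n fixed at 1, first injection excluded) gave Kd, ΔH and ΔQdil; three independent purifications.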

Orco-Fab complex = molecular target: T2, Orco-Fab complex; test: Isothermal titration calorimetry; assay type: binding
Outline: as §1

Orco [2] = molecular target: T1, Orco; test: Whole-cell voltage-clamp VUAA1 dose-response, HEK293 cell expressing Orco; assay type: cell-based
Outline: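 Whole-cell recording used Flp-In T-Rex 293 cells stably expressing GFP-tagged wild-type Orco, held at −80 mV. Bath: 135 mM NaCl, 5 mM KCl, 2 mM CaCl2, 2 mM MgCl2, 10 mM glucose, HEPES pH 7.3. Pipette: 150 mM KCl, 10 mM NaCl, 1 mM EDTA, HEPES pH 7.45. VUAA1 was diluted in bath solution and locally perfused. Current was normalised to the current at the highest concentration and Hill-fitted; four cells, mean ± s.d. Outside-out patches were held at −140 mV.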

Orco L473A = molecular target: T3, Orco L473A; test: Cell-based GCaMP assay, mutant Orco homomer; set-up: species or system A. bakeri; conditions: mutation of Leu473 to alanine
Outline: (§2)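 Orco alone (A. bakeri wild-type or point mutant, or An. gambiae) was transfected with GCaMP6s into HEK293 cells by lipofectamine. After 4 h plus 24 h, cells were read in HEPES-buffered HBSS pH 7.4 with 5 mM CaCl2. VUAA1 was added after 34 s at seven concentrations plus zero, four wells each. GCaMP fluorescence (480/527 nm, 37 °C) was followed for 2 min. A Hill equation fitted to ΔF/Fo gave EC50 and n over N independent replicates.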

Orco V469A = molecular target: T4, Orco V469A; test: Cell-based GCaMP assay, mutant Orco homomer; set-up: species or system A. bakeri; conditions: mutation of Val469 to alanine
Outline: as §2

Orco T465A = molecular target: T5, Orco T465A; test: Cell-based GCaMP assay, mutant Orco homomer; set-up: species or system A. bakeri; conditions: mutation of Thr465 to alanine
Outline: as §2

Orco S458A = molecular target: T6, Orco S458A; test: Cell-based GCaMP assay, mutant Orco homomer; set-up: species or system A. bakeri; conditions: mutation of Ser458 to alanine
Outline: as §2

cryo-EM structure = molecular target: the molecule itself; test: cryo-EM structure
[3] = ITC 25 °C, fitted parameter, mean ± s.d.
[4] = ITC 25 °C, single-site model, mean ± s.d.

Molecule	Kd (Orco [1]) [µM]	heat associated with sample dilution (ΔQdil) (Orco [1]; [3]) [kcal/mol]	enthalpy of binding (ΔH) (Orco [1]; [4]) [kcal/mol]	Kd (Orco-Fab complex) [µM]	binding affinity of Orco-Fab complex for VUAA1 versus Orco (Orco-Fab complex; ITC)	heat associated with sample dilution (ΔQdil) (Orco-Fab complex; [3]) [kcal/mol]	enthalpy of binding (ΔH) (Orco-Fab complex; [4]) [kcal/mol]	EC50 (Orco [2]) [µM]	channel activation (Orco [2]; Orco expressed independently, whole-cell and outside-out patch recording)	Hill coefficient n (Orco [2]; whole-cell current, Hill fit, four independent cells, mean ± s.d.)	enhancement of apparent sensitivity of Orco homomers versus wild-type (Orco L473A) [fold]	enhancement of apparent sensitivity of Orco homomers versus wild-type (Orco V469A) [fold]	VUAA1 responses in Orco homomers versus wild-type (Orco T465A)	VUAA1 responses in Orco homomers versus wild-type (Orco S458A)	stoichiometry N (cryo-EM structure)
CCc1ccc(NC(=O)CSc2nnc(-c3cccnc3)n2CC)cc1 [VUAA1]	13 ± 1	-1.0 ± 0.1	-8.3 ± 0.6	18 ± 2	retained its binding affinity	-1.0 ± 0.2	-9.7 ± 0.4	64 ± 7	activated	3.5 ± 0.5	10	10	strongly attenuated	strongly attenuated	
B1															4
